Reference: ChEMBL document CHEMBL4229527, “Design and synthesis of novel pyrimido[5,4-d]pyrimidine derivatives as GPR119 agonist for treatment of type 2 diabetes” (Bioorg Med Chem, 2018)

Legend:
[1] = target: T1, Glucose-dependent insulinotropic receptor (Homo sapiens, UniProt Q8TDV5); test: Agonist activity at human GPR119 expressed in CHOK1 cells assessed as cAMP accumulation after 1 hr by ultra LANCE assay; type: functional, cell-based
T1 sequence (Q8TDV5 whole entry): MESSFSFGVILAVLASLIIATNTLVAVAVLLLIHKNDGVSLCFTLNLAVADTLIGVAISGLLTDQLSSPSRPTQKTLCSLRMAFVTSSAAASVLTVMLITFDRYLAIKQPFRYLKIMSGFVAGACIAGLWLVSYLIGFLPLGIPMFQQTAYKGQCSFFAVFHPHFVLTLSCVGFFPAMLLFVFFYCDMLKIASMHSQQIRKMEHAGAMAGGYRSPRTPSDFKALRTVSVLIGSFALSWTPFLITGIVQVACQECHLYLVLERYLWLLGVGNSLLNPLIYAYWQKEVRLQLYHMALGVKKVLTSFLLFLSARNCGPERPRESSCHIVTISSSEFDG
Procedure, shortened: (§1)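 hGPR119-transfected cells were centrifuged and resuspended in cAMP assay buffer (HBSS, 0.1% BSA, 0.5 mM IBMX). They were treated with compounds over a concentration range for 1 h. Eu-cAMP tracer and ULight anti-cAMP lysis solutions were then added, with 1 h at room temperature. LANCE Ultra TR-FRET read, triplicates per concentration. EC50 is the concentration giving 50% cAMP stimulation; %max is relative to GSK-1292263 maximal effect.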

[2] = target: T2, Glucose-dependent insulinotropic receptor (Homo sapiens) (UniProt Q8TDV5); test: Agonist activity at human GPR119 expressed in CHOK1 cells assessed as cAMP accumulation after 1 hr by ultra LANCE assay relative to GSK1292263; type: functional, cell-based; procedure, shortened: as §1
T2 sequence (whole entry): T1 sequence (Q8TDV5 whole entry)

[3] = test system: Mus musculus; test: Antidiabetic activity in C57BL/6N mouse assessed as reduction in blood glucose AUC (0 to 120 mins) administered as single dose after 16 hrs of starvation followed by glucose challenge at 4 hrs post dose by OGTT; type: functional, organism-based
Procedure, shortened: (§2)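 C57BL/6N mice were fasted 16 h and given a single dose: vehicle (0.5% sodium carboxymethylcellulose, 10 mL/kg), test compounds at 5 or 15 mg/kg, or metformin at 300 mg/kg. A glucose challenge (3 g/kg, oral) followed 4 h later. Blood glucose was read at 0, 15, 30, 60, 90 and 120 min for AUC0–2h. n = 8; mean ± SE versus vehicle.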

[4] = test system: Mus musculus; test: Antidiabetic activity in C57BL/6N mouse assessed as reduction in blood glucose AUC (0 to 120 mins) at 15 mg/kg administered as single dose after 16 hrs of starvation followed by glucose challenge at 4 hrs post dose by OGTT relative to control; type: functional; design: scale not given: the % may be the effect or the level left; procedure, shortened: as §2
[5] = test system: Mus musculus; test: Antidiabetic activity in C57BL/6N mouse assessed as reduction in blood glucose AUC (0 to 120 mins) at 5 mg/kg administered as single dose after 16 hrs of starvation followed by glucose challenge at 4 hrs post dose by OGTT relative to control; type: functional; design: scale not given: the % may be the effect or the level left; procedure, shortened: as §2
[6] = test system: Mus musculus; test: Antidiabetic activity in C57BL/6N mouse assessed as reduction in blood glucose AUC (0 to 120 mins) at 300 mg/kg administered as single dose after 16 hrs of starvation followed by glucose challenge at 4 hrs post dose by OGTT relative to control; type: functional; design: scale not given: the % may be the effect or the level left; procedure, shortened: as §2

Compound | EC50 [1] [nM] | %max [2] [%] | Activity [3] | Activity [4] [%] | Activity [5] [%] | Activity [6] [%]
CC(C)(C)OC(=O)N1C[C@@H]2CC[C@H]1C[C@@H]2Nc1ncnc2c(Nc3ccc(C#N)cc3F)ncnc12 (relative stereo) | 49 | 73.3 |  |  |  | 
CC(C)(C)OC(=O)N1[C@@H]2CC[C@H]1C[C@H](Nc1ncnc3c(Nc4ccc(C#N)cc4F)ncnc13)C2 | 1700 | 58.1 |  |  |  | 
CC(C)(C)OC(=O)N1C[C@@H]2CC[C@H]1C[C@H]2Nc1ncnc2c(Nc3ccc(C#N)cc3F)ncnc12 (relative stereo) | > 10000 | 31.7 |  |  |  | 
CC(C)(C)OC(=O)N1[C@@H]2CC[C@H]1C[C@@H](Nc1ncnc3c(Nc4ccc(C#N)cc4F)ncnc13)C2 | 8.1 | 83.8 | Dose-dependent effect | 8.9 | 3.5 | 
CC(C)(C)OC(=O)N1CCC(Nc2ncnc3c(Nc4ccc(C#N)cc4F)ncnc23)CC1 | 147 | 67.2 |  |  |  | 
CN(C)C(=N)NC(=N)N [METFORMIN] |  |  |  |  |  | 18.2
CC(C)(C)OC(=O)N1C[C@@H]2CC[C@H]1C[C@@H]2Nc1ncnc2c(Nc3ccc(S(C)(=O)=O)cc3)ncnc12 (relative stereo) | 179 | 71.8 |  |  |  | 
CC(C)(C)OC(=O)N1[C@@H]2CC[C@H]1C[C@@H](Oc1ncnc3c(Nc4ccc(C#N)cc4F)ncnc13)C2 | 36 | 78.9 |  |  |  | 
CC(C)(C)OC(=O)N1CCC(Nc2ncnc3c(Nc4ccc(S(C)(=O)=O)cc4)ncnc23)CC1 | 345 | 61.3 |  |  |  | 
CC(C)(C)OC(=O)N1[C@@H]2CC[C@H]1C[C@H](Nc1ncnc3c(Nc4ccc(S(C)(=O)=O)cc4F)ncnc13)C2 | 452 | 65.3 |  |  |  | 
CC(C)(C)OC(=O)N1CCC(Oc2ncnc3c(Nc4ccc(C#N)cc4F)ncnc23)CC1 | 1000 | 53.4 |  |  |  | 
CC(C)(C)OC(=O)N1[C@@H]2CC[C@H]1C[C@H](Nc1ncnc3c(Nc4ccc(S(C)(=O)=O)cc4)ncnc13)C2 | 1400 | 47.5 |  |  |  | 
CC(C)(C)OC(=O)N1[C@@H]2CC[C@H]1C[C@H](Oc1ncnc3c(Nc4ccc(C#N)cc4F)ncnc13)C2 | > 10000 | 36.4 |  |  |  | 
CC(C)(C)OC(=O)N1[C@@H]2CC[C@H]1C[C@@H](Nc1ncnc3c(Nc4ccc(S(C)(=O)=O)cc4F)ncnc13)C2 | 2.2 | 87.5 | Dose-dependent effect | 13.5 | 6.4 | 
CC(C)(C)OC(=O)N1[C@@H]2CC[C@H]1C[C@@H](Nc1ncnc3c(Nc4ccc(S(C)(=O)=O)cc4)ncnc13)C2 | 44 | 72.9 |  |  |  | 
